# Tb MetRS inh: Trypanosoma brucei MetRS inhibition; purified T. brucei MetRS, ATP depletion, Kinase-Glo luminescence; inhibition, % at 11.9 µM; 360,000 tested, 0.4% active;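 active = inhibition above a per-plate cutoff of the control wells' mean inhibition plus 3 SD, cut at about 5.5% in these data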
#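 Assay system: T. brucei methionyl-tRNA synthetase, purified | Medium: HEPES buffer with MgCl2, KCl, DTT, spermine, BSA, pyrophosphatase | Compound: 11.9 µM single point | Incubation: 15 min enzyme-compound preincubation, 2 h reaction, 10 min detection, 25 °C | Measured by: Kinase-Glo luciferase luminescence reporting remaining unconsumed ATP | Measure: % inhibition normalized to control-well medians | Replication: Singlicate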
# WT yeast gro inh: growth inhibition of WT yeast, mitochondrial fusion screen. mitochondrial fusion phenotypic screen, WT strain. inhibition, % at 10 µM. 190,000 tested, 2.1% active. AID 1362; in the data active = inhibition above about 58%; tested in S. cerevisiae
# CHOP inhibitor: CHOP inhibition in unfolded protein response. CHO-K1 CHOP-promoter luciferase, tunicamycin-induced, 15-18 h. inhibition, % at 10 µM. 220,000 tested, 3.8% active. AID 2732;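 active = compounds that reduced the stress-induced luciferase reporter signal by more than about 70% of percent inhibition, limit read from the data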
# EBV gp42 inh: inhibitors of Epstein-Barr virus glycoprotein 42; Q1HVG2; Fluorescence polarization binding assay, mP read-out; inhibition, % (tested at 21.74 µM); 220,000 tested, 0.42% active; in the data active = inhibition above about 50%
# Target sequence (Q1HVG2 whole entry, looked up): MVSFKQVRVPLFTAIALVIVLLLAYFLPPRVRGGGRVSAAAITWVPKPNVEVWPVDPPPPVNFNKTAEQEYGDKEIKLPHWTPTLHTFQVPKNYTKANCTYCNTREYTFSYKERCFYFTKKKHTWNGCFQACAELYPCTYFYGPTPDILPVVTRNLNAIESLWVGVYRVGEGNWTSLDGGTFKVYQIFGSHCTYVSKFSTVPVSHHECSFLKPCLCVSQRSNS
# GRIN3A LBD mod: NR3A (human) ligand-binding domain modulation; NR3A LBD differential scanning fluorimetry, Tm shift; 0% = protein alone, 100% = glycine-bound protein; Tm shift relative to glycine control, % at 25 µM; 340,000 tested, 2.5% active;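 active = melting temperature shift of at least 10% of the positive control shift, at one fixed dose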
# MPTP inh: inhibitors of mitochondrial permeability transition pore. isolated mouse mitochondria, Ca2+ swelling absorbance, 30 min. inhibition, % at 10 µM. 360,000 tested, 1.4% active. AID 602449;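 active = inhibition of 50% or more, scaled per plate between neutral and stimulator controls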
# TbMetRS confirm: Trypanosoma brucei MetRS inhibition confirmed; 1,400 tested, 93% active; inhibition, % at 11.9 µM; T. brucei MetRS enzyme, luminescence (ATP depletion); shares compounds with Tb MetRS inh; in the data active = inhibition above about 7%
# Jurkat cytotox: Jurkat T cell cytotoxicity for MetRS hits; inhibition, % at 8.3 µM; 1,400 tested, 12% active; shares compounds with Tb MetRS inh; Jurkat cells viability, ATP luminescence; in the data active = inhibition above about 15%
# Tb MetRS inh FP: inhibits T. brucei methionyl tRNA synthetase in orthogonal FP test | shares compounds with Tb MetRS inh | purified T. brucei MetRS, fluorescence polarization | inhibition, % at 11.9 µM | 1,400 tested, 44% active; in the data active = inhibition above about 17%
# Hits are given with their value; . = inactive; / = no result given. The list is not random: actives were taken first. Their share in the collection is about 6.4%.
SMILES,Tb MetRS inh,WT yeast gro inh,CHOP inhibitor,EBV gp42 inh,GRIN3A LBD mod,MPTP inh,TbMetRS confirm,Jurkat cytotox,Tb MetRS inh FP
Cc1ccc(S(=O)(=O)N/N=C\c2ccc(Cl)c([N+](=O)[O-])c2)cc1,.,.,.,.,.,.,/,/,/
c1ccc2c(c1)CSc1ccccc1N2,.,/,/,/,.,.,/,/,/
S=C(NCc1ccco1)N1CCN(c2ccccn2)CC1,.,.,.,.,.,.,/,/,/
Cc1cc(C)c(NC(=O)CNC(=O)c2ccc(-n3cncn3)c([N+](=O)[O-])c2)c(C)c1,8.0,/,/,/,.,.,35,.,.
Cc1cc(=O)n2c(n1)NC(=NCc1ccccc1)NC2c1ccccc1 (stereo not drawn),8.5,/,.,.,.,.,18,.,.
O=C(O)CC1S/C(=N/N=C/c2ccc(-c3ccc(Cl)cc3[N+](=O)[O-])o2)NC1=O (stereo not drawn),11,.,.,.,.,.,14,.,.
Clc1ccc2nc(-c3ccc(Cl)nc3)[nH]c2c1,25,/,/,/,/,.,46,15,22
COc1ccc(COC(=O)CCNC(=O)c2ccc(Cl)cc2)cc1,7.0,/,/,/,.,.,28.4,.,.
O=C(CSc1n[nH]c(-c2cccs2)n1)N1CCCc2ccccc21,.,.,.,.,.,.,/,/,/
Cc1ccc2nc(/C(C#N)=C/c3cn[nH]c3-c3ccc(F)cc3)[nH]c2c1,24.3,.,.,.,.,.,50.9,56.9,46.9
O=C(Nc1ccc(Cl)cc1)Nc1ccc(S(=O)(=O)Nc2ncccn2)cc1,6.2,.,.,.,.,.,8.4,.,.
CC(C)C[C@H](NC(=O)c1cc2cc(Cl)ccc2n1C)C(=O)N1CCC[C@H]1C(=O)O,.,/,/,/,.,.,/,/,/
COc1ccc(-c2csc(NC(=O)c3ccc(N4C(=O)CCC4=O)cc3)n2)cc1,.,.,.,.,.,.,/,/,/
CCSc1ncc(/C=N/Nc2ccc(Cl)cc2)n1C,.,.,.,.,.,.,/,/,/
c1ccc(Nc2ccnc(Nc3ccccc3)n2)cc1,10,/,.,.,.,.,24,.,.
NS(=O)(=O)c1ccc(CCNC(=O)Nc2ccc(Cl)c(Cl)c2)cc1,15,.,.,.,.,.,23,18,19
Cn1cc(S(=O)(=O)N2CCOCC2)cc1C(=O)NCc1ccc(Cl)cc1,35.7,/,/,/,.,.,50.8,.,28.1
CCO[C@@H]1OC(C(=O)NCc2nc3ccccc3[nH]2)=C[C@H](c2csc3ccccc23)[C@H]1CCCO,86.3,.,.,.,.,.,93.3,.,97.1
C=CCn1c(SCC(=O)Nc2ccc3c(c2)OCO3)nc2ccccc2c1=O,.,.,.,.,.,.,/,/,/
Cc1nc(NCc2cccnc2)c2c3c(sc2n1)CCCC3,.,.,.,.,.,.,/,/,/
O=C(N=Nc1c(O)n(Cc2ccccc2)c2ccccc12)c1ccc(O)cc1,.,.,.,.,.,.,/,/,/
CSc1ccc(NC(=O)C2(C)CCN2C(=O)c2sccc2C)cc1 (stereo not drawn),.,/,/,/,/,.,/,/,/
COCCN(C(=O)c1csnn1)C(C(=O)NC1CCCCC1)c1ccc(Cl)cc1 (stereo not drawn),9.2,/,/,/,.,.,.,.,.
CNCCC(Oc1ccccc1C)c1ccccc1 (stereo not drawn),/,/,.,/,/,/,/,/,/
COc1ccc(OC)c(NC(=O)CCn2c(=S)[nH]c3ccccc3c2=O)c1,.,/,/,/,.,.,/,/,/
SMILES,Tb MetRS inh,WT yeast gro inh,CHOP inhibitor,EBV gp42 inh,GRIN3A LBD mod,MPTP inh,TbMetRS confirm,Jurkat cytotox,Tb MetRS inh FP
COc1ccc(OC)c(S(=O)(=O)N2CCCC(C(=O)NCc3ccncc3)C2)c1 (stereo not drawn),.,/,/,/,.,.,/,/,/
COc1ccc(OC)c(-n2c(SCC(=O)NCc3ccco3)nnc2-c2c[nH]c3ccccc23)c1,9.5,.,.,.,.,.,21.5,.,.
C(=N\Nc1nc2ccccc2[nH]1)/c1ccc2c(c1)OCO2,.,.,.,.,.,.,/,/,/
CCCCc1c(-c2ccccc2OC)ncn1CCc1cccc(Cl)c1,5.8,/,/,/,/,.,15.8,36.2,.
CC(C)CC1NC(=O)N(CCCCN2C(=O)c3ccccc3C2=O)C1=O (stereo not drawn),8.8,.,.,.,.,.,.,.,.
COc1ccc(/C=C/C(=O)c2ccccc2)cc1COc1ccccc1F,.,.,.,.,.,.,/,/,/
CN(CC(=O)Nc1ccc(Cl)cc1)C(=O)CCC1CCCC1,6.7,/,/,/,.,.,52.4,.,20.0
CSc1nc2cc(S(=O)(=O)N3CCOCC3)ccc2s1,.,.,.,.,.,.,/,/,/
COc1ccc(S(=O)(=O)Nc2c(C)cccc2C)cc1-n1cnnn1,5.9,/,/,/,.,.,.,.,.
O=C(NNC(=S)Nc1ccc(F)cc1)C1CC1c1ccc(Cl)cc1 (stereo not drawn),48.0,.,.,.,.,.,66.3,.,41.2
Cc1cc(Br)ccc1NC(=O)CNC(=O)c1ccc(-n2cncn2)c([N+](=O)[O-])c1,27,/,/,/,.,.,63,.,29
CCc1ccc(NS(=O)(=O)c2ccc3[nH]cc(C(=O)N4CCCCC4)c(=O)c3c2)cc1,.,.,.,.,.,.,/,/,/
COc1ccc(-c2cc(C(=O)N3CCN(C(c4ccccc4)c4ccccc4)CC3)no2)cc1,.,.,/,/,.,.,/,/,/
CCCNc1nc2c(c(=O)n(C)c(=O)n2C)n1CCc1ccccc1,.,.,.,.,.,.,/,/,/
COc1cccc(-n2c(SC)nnc2-c2c[nH]c3ccccc23)c1,12.5,.,.,.,.,.,22.1,.,.
COc1ccccc1C(=O)N/C(=C\c1ccc2c(c1)OCO2)C(=O)NCCc1nc2ccccc2[nH]1,8.8,.,.,.,.,.,16,.,.
CSc1nc2ccccc2cc1/C=C(\C#N)c1cccc(C)c1,.,.,.,.,.,.,/,/,/
CCO[C@H]1OC(C(=O)NCc2nc3ccccc3[nH]2)=C[C@@H](c2csc3ccccc23)[C@@H]1CCCO,7.6,.,.,.,.,.,38.4,.,.
CN1CCc2c(sc3c2C(=O)NC(c2ccco2)N3)C1 (stereo not drawn),.,.,.,.,.,.,/,/,/
CCCN(C(=O)COC(=O)CC1CCCCC1)c1c(N)n(Cc2ccccc2)c(=O)[nH]c1=O,.,/,/,/,.,.,/,/,/
CCOc1ccc(NC(=S)NCCN2CCN(Cc3ccccc3)CC2)cc1,.,.,.,.,.,.,/,/,/
CCO[C@@H]1OC(C(=O)NCc2nc3ccccc3[nH]2)=C[C@H](c2ccccc2)[C@H]1CCCO,8.6,.,.,.,.,.,38.4,.,19.6

# Screening results deposited in PubChem by several laboratories.
